Compound activity (PubChem BioAssay)
A3G deaminase: APOBEC3G DNA deaminase inhibitors, primary screen, biochemical, fluorescence, single-stranded DNA substrate, uHTS | DNA dC->dU-editing enzyme APOBEC-3G (Homo sapiens), Q9HC16 | recombinant A3G, ssDNA deamination FAM/TAMRA fluorescence | inhibition, % at 20 µM | hit rate 0.28% among 330,000;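 active = inhibition of at least 40% at 20 µM, with no more than 30% in the related APOBEC3A deaminase screen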;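 also: plate controls were DMSO wells with A3G for no effect and wells lacking A3G enzyme for full effect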
Target sequence (Q9HC16 whole entry, looked up): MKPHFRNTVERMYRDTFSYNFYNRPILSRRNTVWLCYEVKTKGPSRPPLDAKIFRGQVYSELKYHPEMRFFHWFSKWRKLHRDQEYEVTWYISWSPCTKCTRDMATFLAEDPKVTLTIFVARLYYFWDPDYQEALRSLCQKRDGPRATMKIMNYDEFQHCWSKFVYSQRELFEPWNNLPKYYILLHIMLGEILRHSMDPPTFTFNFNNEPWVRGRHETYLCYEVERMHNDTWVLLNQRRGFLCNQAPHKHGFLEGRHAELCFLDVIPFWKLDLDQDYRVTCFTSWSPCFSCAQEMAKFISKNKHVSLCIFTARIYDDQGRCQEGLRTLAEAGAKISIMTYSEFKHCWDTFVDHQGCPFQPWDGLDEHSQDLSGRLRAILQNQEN
APOBEC3A inh: APOBEC3A ssDNA deaminase inhibitors, primary screen, selectivity assay for APOBEC3G inhibitor project, biochemical, FAM/TAMRA oligo cleavage fluorescence | recombinant A3A, FAM/TAMRA ssDNA deamination fluorescence | inhibition, % at 20 µM | hit rate 0.41% among 330,000 | AID 493011, 2011;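 active = at least 40% inhibition at 20 µM here, with at most 30% in a related deaminase screen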;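 also: plate controls were A3A with DMSO for no effect and wells lacking A3A enzyme for full effect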
PHOSPHO1 inh: PubChem AID 1565. hit rate 1.1% among 290,000. recombinant PHOSPHO1, absorbance phosphatase assay. inhibition, % at 13.3 µM; in the data active = inhibition above about 60%
Target sequence (Q8TCT1 whole entry, looked up): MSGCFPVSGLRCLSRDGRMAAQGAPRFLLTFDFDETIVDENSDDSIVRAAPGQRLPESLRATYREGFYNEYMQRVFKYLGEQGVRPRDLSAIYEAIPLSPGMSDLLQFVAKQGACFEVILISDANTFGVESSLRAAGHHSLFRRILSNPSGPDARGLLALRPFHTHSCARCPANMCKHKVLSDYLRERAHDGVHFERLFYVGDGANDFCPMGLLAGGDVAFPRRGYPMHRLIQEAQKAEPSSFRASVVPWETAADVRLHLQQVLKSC
Tb MetRS inh: T. brucei MetRS inhibitors, primary screen, biochemical, luminescence. methionyl-tRNA synthetase (Trypanosoma brucei brucei). purified T. brucei MetRS, ATP depletion, Kinase-Glo luminescence. inhibition, % at 11.9 µM. hit rate 0.4% among 360,000. AID 624268, 2012;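 active = inhibition above a per-plate cutoff of the control wells' mean inhibition plus 3 SD, cut at about 5.5% in these data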;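 also: 0% = DMSO wells median and 100% = median of wells with control inhibitor compound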
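Material: parasite MetRS enzyme / Replication: singlicate, one well per compound / Signal: luminescence of leftover ATP / Schedule: 2 h aminoacylation at 25 °C after 15 min preincubation / Medium: HEPES-MgCl2-KCl buffer plus DTT, spermine, BSA, pyrophosphatase / Doses: 11.9 µM single point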
p-CIP stab down: p/CIP-EGFP fusion destabilizers, primary screen, fluorescence, F442A cells. hit rate 0.01% among 290,000. AID 1984, 2009. Q05BA5. decrease of EGFP signal, % at 10 µM. 16 h;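 active = EGFP signal decrease of at least 30% at 10 µM or well 3 SD below plate mean, unless failing retest; inactive = the rest, including hits failing retest or dose response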
TbMetRS confirm: T. brucei MetRS inhibitors, confirmation, biochemical, luminescence. shares compounds with Tb MetRS inh. T. brucei MetRS enzyme, luminescence (ATP depletion). inhibition, % at 11.9 µM. hit rate 93% among 1,400. AID 624412, 2012; in the data active = inhibition above about 7%
Jurkat tox: Jurkat T cell cytotoxicity, cytotoxicity control for T. brucei MetRS inhibitor project, luminescence, high throughput | Jurkat cells viability, ATP luminescence | hit rate 12% among 1,400 | AID 624413, 2012 | inhibition, % at 8.3 µM | shares compounds with Tb MetRS inh; in the data active = inhibition above about 15%;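 also: 0% = vehicle and 100% = reference inhibitor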
TbMetRS FP orth: T. brucei MetRS inhibitors, orthogonal assay for T. brucei MetRS inhibitor project, biochemical, fluorescence polarization; shares compounds with Tb MetRS inh; purified T. brucei MetRS; inhibition, % at 11.9 µM; hit rate 44% among 1,400; in the data active = inhibition above about 17%;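 also: 0% = vehicle wells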
Numbers without * were called inactive; . = not tested or not shown. This is a sample that favours compounds with a hit; in the whole collection about 1.8% have one here.

SMILES	A3G deaminase	APOBEC3A inh	PHOSPHO1 inh	Tb MetRS inh	p-CIP stab down	TbMetRS confirm	Jurkat tox	TbMetRS FP orth
CCOc1ccc(CNc2nc3ccccc3n2CCN2CCOCC2)cc1	-6.6	-3.3	10.2	1.0	-1.6	.	.	.
Cc1cc(O)c(/C=N/Nc2ccc(Cl)cc2)c(=O)o1	32.0	6.0	-106.3	-0.6	-9.8	.	.	.
O=C(Nc1ccccc1)c1ccc(=O)n(Cc2ccc(F)c(F)c2)c1	-0.6	-1.5	65.3*	9.6*	-2.2	17.9*	2.6	5.6
O=C(NNC(=O)c1ccccc1Cl)c1ccc(-n2cncn2)c([N+](=O)[O-])c1	-8.2	-7.0	.	7.8*	.	33.0*	5.5	11.6
O=C(CN1CCSC1=NCc1ccccc1)c1ccc(Cl)cc1	-4.1	-6.7	-16.5	19.2*	-9.0	43.1*	12.1	18.5*
COc1ccc(-c2n[nH]c(=S)n2-c2ccccc2C)cc1	19.0	-7.5	-60.0	0.8	-12.3	.	.	.
O=C(C(=O)N1CCCCCC1)c1c[nH]c2ccccc12	-3.7	-4.0	-10.7	1.2	7.7	.	.	.
OC(c1ccc(Cl)cc1)c1ncc(-c2cccc(C(F)(F)F)c2)[nH]1 (stereo not given)	.	.	.	-0.2	.	.	.	.
CCOc1cc(C2NC(=O)NC(C)=C2C(=O)OCC2CCCCC2)ccc1O (stereo not given)	-5.4	-1.6	24.1	-3.0	0.5	.	.	.
Cc1nnsc1SCCNC(=O)Nc1ccc(Cl)cc1	-8.5	-4.5	43.7	6.5*	-12.5	11.8*	11.4	14.6
Cc1ccc(NC(=O)CNc2cc(S(=O)(=O)N3CCOCC3)ccc2NCC2CCCO2)cc1F (stereo not given)	-4.4	-2.2	47.6	14.8*	-8.5	21.1*	-3.0	10.0
Cc1ccc(/C=C/S(=O)(=O)NCC(=O)OCC(=O)Nc2ccc(C(N)=O)cc2)cc1	-7.5	19.1	.	-0.1	.	.	.	.
O=C1C(=O)N(c2nccs2)C(c2ccccc2F)/C1=C(\O)c1ccc2c(c1)OCCO2 (stereo not given)	-6.1	-4.1	6.8	-0.8	2.3	.	.	.
O=C(COc1ccc2ccccc2c1)N1CCN(c2ccccc2)CC1	-2.0	1.2	.	-0.5	.	.	.	.
CCOC(=O)[C@]12CCC=C1N(Cc1ccco1)C(=O)[C@H](CC(=O)NCCCCc1ccccc1)C2	.	.	.	-1.0	.	.	.	.
C[C@H](NC(=O)N1CCn2c1nc1ccccc12)C(=O)NCCc1ccccc1	-0.7	-0.9	54.3	0.0	-0.5	.	.	.
OCC[C@@H]1C[C@@H](O)[C@H](O)[C@]2(Cc3ccccc3CO2)O1	-6.0	-2.2	-5.6	-0.1	0.3	.	.	.
O=C(C(=O)N1CCN(c2cccc(Cl)c2)CC1)c1c[nH]c2ccccc12	-8.4	-1.2	-11.2	9.4*	-6.5	12.2*	-0.3	6.8
Cc1ccc2nc(C3CCCN(C(=O)NCc4ccccc4)C3)[nH]c2c1 (stereo not given)	-6.1	0.1	11.6	14.7*	2.1	22.9*	-2.6	8.5
CCc1nnc(NS(=O)(=O)c2ccc(NS(=O)(=O)c3ccccc3[N+](=O)[O-])cc2)s1	-8.5	-2.5	43.7	-0.1	6.2	.	.	.
Oc1ccc(Br)cc1CNc1cnc2ccccc2c1	-5.1	-7.4	34.0	10.8*	1.2	15.4*	40.2*	0.5
O=C(COc1cccc(-n2cnnn2)c1)Nc1ccccc1	-6.9	-3.2	-15.8	11.1*	10.8	18.8*	8.9	17.1*
Brc1ccc2[nH]c3c(NCc4ccccn4)ncnc3c2c1	0.5	6.7	32.7	82.6*	-0.8	88.1*	2.9	79.0*
CCCNC(=O)C1(C)CCN(C(=O)C(c2ccccc2)c2ccccc2)C1 (stereo not given)	.	.	.	0.3	.	.	.	.
O=C(NCCc1nc2ccccc2[nH]1)/C(=C/c1ccc(F)cc1)NC(=O)c1ccco1	-2.2	2.8	19.5	3.4	-1.4	.	.	.
SMILES	A3G deaminase	APOBEC3A inh	PHOSPHO1 inh	Tb MetRS inh	p-CIP stab down	TbMetRS confirm	Jurkat tox	TbMetRS FP orth
Cc1cc2ccccc2n1CCNC(=O)C(C)Oc1ccccc1 (stereo not given)	-8.4	-3.6	-14.1	-1.1	5.3	.	.	.
Cc1ccc2oc(C(=O)NCC(c3ccco3)N(C)C)c(C)c2c1 (stereo not given)	4.4	3.9	10.3	-1.2	-12.7	.	.	.
Cc1nc(Cl)c(C(=O)NCCc2ccccc2)c(C)c1[N+](=O)[O-]	-6.3	-1.3	39.4	-0.6	-5.0	.	.	.
NS(=O)(=O)c1ccc(NC(=O)c2c(F)cccc2Cl)cc1	-2.6	1.9	45.0	7.9*	-17.2	4.3	-4.1	0.7
O=C(NCc1nc2ccccc2[nH]1)C1=C[C@H](C2CC2)C[C@H](OCc2ccc(CO)cc2)O1	-13.0	-0.2	-4.3	50.5*	2.8	83.0*	-1.0	55.7*
Nc1cc(=O)[nH]c(SCC(=O)Nc2cc(Cl)cc(Cl)c2)n1	-7.5	-1.2	14.7	28.8*	4.8	48.8*	0.8	27.9*
COc1ccc(CNc2ncnc3c2[nH]c2cc(OC)c(OC)cc23)cc1	-5.8	-3.1	21.9	-0.2	-5.5	.	.	.
COc1ccc(OCC(O)CNC(=O)Nc2ccccc2)cc1 (stereo not given)	-0.8	0.2	7.8	9.4*	-2.8	21.1*	7.5	10.6
COc1cccc(NC(=O)CSc2nc3ncc(Br)cc3[nH]2)c1	-0.3	1.0	-4.1	69.6*	-1.1	84.7*	6.4	60.4*
O=C(NNC(=O)c1ccc(-n2cncn2)c([N+](=O)[O-])c1)c1cccc(Cl)c1	-5.6	3.5	.	35.3*	.	59.2*	5.8	31.2*
NC(CSC(c1ccccc1)(c1ccccc1)c1ccc2c(c1)OCO2)C(=O)O (stereo not given)	.	.	.	-0.1	.	.	.	.
Cc1ccc2cc(CCNC(=O)C(=O)c3c(C)[nH]c4ccccc34)c(=O)[nH]c2c1	-5.6	-1.9	29.2	13.4*	-10.2	30.8*	4.6	3.6
Cc1cccc(C)c1-n1nnnc1-c1nc2cc3ccccc3cc2[nH]c1=O	.	.	.	54.3*	.	55.8*	70.4*	19.4*
O=C(NCCc1nc2ccccc2[nH]1)c1cccc(Br)c1	-8.1	-3.7	41.8	18.6*	-4.7	29.6*	-4.7	11.8
Cc1sc(-c2ccccn2)nc1OC(=O)c1ccc(Cl)c(Cl)c1	-4.6	-1.0	20.9	14.3*	-1.5	2.7	2.0	-0.1
CC1(C)NC(=O)N(CCCOc2ccc(Br)cc2Cl)C1=O	-6.1	-0.1	-48.4	10.7*	-12.0	24.3*	-6.6	104.3*
CCN1CCc2c(sc(NC(=O)c3ccc4ccccc4c3)c2C(N)=O)C1	4.3	-3.8	33.4	-0.1	-82.5	.	.	.
CC(C)c1ccc(N(CCc2ccccn2)C(=O)C(C)(C)C)cc1	-4.9	-1.8	.	-0.6	.	.	.	.
